Data taken from ChEMBL document CHEMBL2321793, “Discovery of a novel broad-spectrum antifungal agent derived from albaconazole” (ACS Med Chem Lett, 2013).
Converted amounts (≈) assume the structure as drawn.

Columns and labels:
Pichia kudriavzevii [1] = assay: Antifungal activity against Candida krusei CAKR7 after 24 hrs by spectrofluorometric analysis; format: functional; settings: CAKR7, 24 h
Candida albicans [2] = assay: Antifungal activity against fluconazole-susceptible Candida albicans CAAL93 after 24 hrs by spectrofluorometric analysis; format: functional; settings: CAAL93, 24 h
Candida albicans [3] = assay: Antifungal activity against fluconazole-susceptible Candida albicans CAAL97 after 24 hrs by spectrofluorometric analysis; format: functional; settings: CAAL97, 24 h
Pichia kudriavzevii [4] = assay: Antifungal activity against Candida krusei CAKR8 after 24 hrs by spectrofluorometric analysis; format: functional; settings: CAKR8, 24 h
Candida albicans [5] = assay: Antifungal activity against fluconazole-resistant Candida albicans DSY292 after 24 hrs by spectrofluorometric analysis; format: functional; settings: DSY292, 24 h
Candida parapsilosis [6] = assay: Antifungal activity against acquired-resistant Candida parapsilosis CAPA2 after 24 hrs by spectrofluorometric analysis; format: functional; settings: Lodderomyces parapsilosis, CAPA2, 24 h
Nakaseomyces glabratus = assay: Antifungal activity against Candida glabrata CAGL2 after 24 hrs by spectrofluorometric analysis; format: functional; settings: CAGL2, 24 h
Candida albicans [7] = assay: Antifungal activity against fluconazole-resistant Candida albicans DSY735 after 24 hrs by spectrofluorometric analysis; format: functional; settings: DSY735, 24 h
Aspergillus fumigatus [8] = assay: Antifungal activity against Aspergillus fumigatus ASFU7 after 48 hrs by M38 method; format: functional; settings: ASFU7, 48 h
Candida parapsilosis [9] = assay: Antifungal activity against acquired-resistant Candida parapsilosis CAPA1 after 24 hrs by spectrofluorometric analysis; format: functional; settings: Lodderomyces parapsilosis, CAPA1, 24 h
Aspergillus fumigatus [10] = assay: Antifungal activity against Aspergillus fumigatus ASFU17 after 48 hrs by M38 method; format: functional; settings: ASFU17, 48 h
Aspergillus fumigatus [11] = assay: Antifungal activity against Aspergillus fumigatus ASFU23 after 48 hrs by M38 method; format: functional; settings: ASFU23, 48 h
Aspergillus fumigatus [12] = assay: Antifungal activity against Aspergillus fumigatus ASFU20 after 48 hrs by M38 method; format: functional; settings: ASFU20, 48 h
Aspergillus fumigatus [13] = assay: Antifungal activity against Aspergillus fumigatus ASFU19 after 48 hrs by M38 method; format: functional; settings: ASFU19, 48 h
Aspergillus fumigatus [14] = assay: Antifungal activity against Aspergillus fumigatus ASFU13 after 48 hrs by M38 method; format: functional; settings: ASFU13, 48 h
[15] = Antifungal activity against Scedosporium sp. SCSP1 after 48 hrs by broth microdilution test; format: functional
[16] = Antifungal activity against Rhizomucor pusillus RHPU1 after 48 hrs by broth microdilution test; format: functional
Rhizomucor miehei = assay: Antifungal activity against Rhizomucor miehei RHMI1 after 48 hrs by broth microdilution test
[17] = target: T1, Lanosterol 14-alpha demethylase (Candida albicans (strain SC5314 / ATCC MYA-2876) (Yeast), UniProt P10613); assay: Inhibition of CYP51 in fluconazole-susceptible Candida albicans CAAL93 assessed as 14-methyfecosterol level at 4.5 ng/mL after 2 hrs; parameters: scale not given: the % may be the effect or the level left
T1 sequence (P10613 whole entry): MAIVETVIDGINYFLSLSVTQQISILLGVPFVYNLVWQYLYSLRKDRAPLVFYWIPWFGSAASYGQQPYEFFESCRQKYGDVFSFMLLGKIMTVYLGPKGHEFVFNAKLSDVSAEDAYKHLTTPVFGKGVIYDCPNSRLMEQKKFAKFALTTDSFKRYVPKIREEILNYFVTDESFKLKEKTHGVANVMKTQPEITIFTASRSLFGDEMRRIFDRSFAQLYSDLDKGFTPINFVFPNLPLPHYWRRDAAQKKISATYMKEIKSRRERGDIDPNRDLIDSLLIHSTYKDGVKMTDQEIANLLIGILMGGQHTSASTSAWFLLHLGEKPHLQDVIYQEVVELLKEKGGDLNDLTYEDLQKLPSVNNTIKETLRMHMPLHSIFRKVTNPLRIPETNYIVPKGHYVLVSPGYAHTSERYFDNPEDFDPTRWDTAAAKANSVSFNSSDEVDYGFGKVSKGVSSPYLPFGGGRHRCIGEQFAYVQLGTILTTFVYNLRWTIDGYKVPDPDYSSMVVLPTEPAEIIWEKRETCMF

[18] = target: T1, Lanosterol 14-alpha demethylase; assay: Inhibition of CYP51 in fluconazole-susceptible Candida albicans CAAL93 assessed as 14-methylepisterol level at 4.5 ng/mL after 2 hrs; parameters: scale not given: the % may be the effect or the level left
[19] = target: T1, Lanosterol 14-alpha demethylase; assay: Inhibition of CYP51 in fluconazole-susceptible Candida albicans CAAL93 assessed as 14-methyfecosterol level at 22 ng/mL after 2 hrs; parameters: scale not given: the % may be the effect or the level left
[20] = target: T1, Lanosterol 14-alpha demethylase; assay: Inhibition of CYP51 in fluconazole-susceptible Candida albicans CAAL93 assessed as lanosterol level at 22 ng/mL after 2 hrs; parameters: scale not given: the % may be the effect or the level left
[21] = target: T1, Lanosterol 14-alpha demethylase; assay: Inhibition of CYP51 in fluconazole-susceptible Candida albicans CAAL93 assessed as ergosterol level after 2 hrs
Candida albicans [22] = assay: Antifungal activity against fluconazole-susceptible Candida albicans CAAL93 infected in Swiss mouse assessed as host survival at 15 mg/kg, po qd for 5 days measured after 13 days; format: functional
How it was run: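 Transiently neutropenic Swiss mice were infected intravenously with C. albicans CAAL93 blastoconidia. Oral dosing began 1 h post-infection at 15 mg/kg body weight, in 5% DMSO, once daily for 5 consecutive days. Controls received 100 μL 0.9% saline with 5% DMSO. The read-out was survival rate on day 13 after infection, compared by log-rank test.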

[23] = target: T1, Lanosterol 14-alpha demethylase; assay: Inhibition of CYP51 in fluconazole-susceptible Candida albicans CAAL93 assessed as eburicol level at 22 ng/mL after 2 hrs; parameters: scale not given: the % may be the effect or the level left
[24] = target: T1, Lanosterol 14-alpha demethylase; assay: Inhibition of CYP51 in fluconazole-susceptible Candida albicans CAAL93 assessed as zymosterol level at 4.5 ng/mL after 2 hrs; parameters: scale not given: the % may be the effect or the level left
[25] = target: T1, Lanosterol 14-alpha demethylase; assay: Inhibition of CYP51 in fluconazole-susceptible Candida albicans CAAL93 assessed as 14-methyl-3,6-diol level at 22 ng/mL after 2 hrs; parameters: scale not given: the % may be the effect or the level left
[26] = target: T1, Lanosterol 14-alpha demethylase; assay: Inhibition of CYP51 in fluconazole-susceptible Candida albicans CAAL93 assessed as lanosterol level at 4.5 ng/mL after 2 hrs; parameters: scale not given: the % may be the effect or the level left
[27] = target: T1, Lanosterol 14-alpha demethylase; assay: Inhibition of CYP51 in fluconazole-susceptible Candida albicans CAAL93 assessed as 14-methylepisterol level at 22 ng/mL after 2 hrs; parameters: scale not given: the % may be the effect or the level left
[28] = target: T1, Lanosterol 14-alpha demethylase; assay: Inhibition of CYP51 in fluconazole-susceptible Candida albicans CAAL93 assessed as eburicol level at 4.5 ng/mL after 2 hrs; parameters: scale not given: the % may be the effect or the level left
[29] = target: T1, Lanosterol 14-alpha demethylase; assay: Inhibition of CYP51 in fluconazole-susceptible Candida albicans CAAL93 assessed as ergosterol level at 4.5 ng/mL after 2 hrs; parameters: scale not given: the % may be the effect or the level left
[30] = target: T1, Lanosterol 14-alpha demethylase; assay: Inhibition of CYP51 in fluconazole-susceptible Candida albicans CAAL93 assessed as ergosterol level at 22 ng/mL after 2 hrs; parameters: scale not given: the % may be the effect or the level left
[31] = target: T1, Lanosterol 14-alpha demethylase; assay: Inhibition of CYP51 in fluconazole-susceptible Candida albicans CAAL93 assessed as episterol level at 4.5 ng/mL after 2 hrs; parameters: scale not given: the % may be the effect or the level left

| Structure (SMILES) | MIC (Pichia kudriavzevii [1]) | MIC (Candida albicans [2]) | MIC (Candida albicans [3]) | MIC (Pichia kudriavzevii [4]) | MIC (Candida albicans [5]) | MIC (Candida parapsilosis [6]) | MIC (Nakaseomyces glabratus) | MIC (Candida albicans [7]) | MIC (Aspergillus fumigatus [8]) | MIC (Candida parapsilosis [9]) | MIC (Aspergillus fumigatus [10]) | MIC (Aspergillus fumigatus [11]) | MIC (Aspergillus fumigatus [12]) | MIC (Aspergillus fumigatus [13]) | MIC (Aspergillus fumigatus [14]) | MIC [15] | MIC [16] | MIC (Rhizomucor miehei) | other results |
| --- | --- | --- | --- | --- | --- | --- | --- | --- | --- | --- | --- | --- | --- | --- | --- | --- | --- | --- | --- |
| C[C@@H](n1cnc2ccc3ncsc3c2c1=O)[C@](O)(Cn1cncn1)c1ccc(F)cc1F | 5 µg/mL (≈ 11 µM) | 0.003 µg/mL (≈ 0.0066 µM) | < 0.001 µg/mL | 2.5 µg/mL (≈ 5.5 µM) | 5 µg/mL (≈ 11 µM) | < 0.001 µg/mL | 0.095 µg/mL (≈ 0.209 µM) | 1.43 µg/mL (≈ 3.15 µM) | > 43 µg/mL | 0.006 µg/mL (≈ 0.0132 µM) | – | – | – | – | – | – | – | – | – |
| CCC(C)n1ncn(-c2ccc(N3CCN(c4ccc(OCC5COC(Cn6cncn6)(c6ccc(Cl)cc6Cl)O5)cc4)CC3)cc2)c1=O (centres undefined) [ITRACONAZOLE] | – | – | – | – | – | – | – | – | 0.42 µg/mL (≈ 0.595 µM) | – | > 71 µg/mL | > 71 µg/mL | > 71 µg/mL | > 71 µg/mL | > 71 µg/mL | – | – | – | – |
| C[C@@H](n1cnc2cc(Cl)ccc2c1=O)[C@](O)(Cn1cncn1)c1ccc(F)cc1F [ALBACONAZOLE] | 0.022 µg/mL (≈ 0.0509 µM) | 0.003 µg/mL (≈ 0.00695 µM) | < 0.001 µg/mL | 0.005 µg/mL (≈ 0.0116 µM) | < 0.043 µg/mL | 0.011 µg/mL (≈ 0.0255 µM) | 0.065 µg/mL (≈ 0.151 µM) | 0.063 µg/mL (≈ 0.146 µM) | 0.23 µg/mL (≈ 0.533 µM) | 0.018 µg/mL (≈ 0.0417 µM) | 2.1 µg/mL (≈ 4.86 µM) | 0.22 µg/mL (≈ 0.509 µM) | 1.2 µg/mL (≈ 2.78 µM) | 2 µg/mL (≈ 4.63 µM) | 1.1 µg/mL (≈ 2.55 µM) | 0.5 µg/mL (≈ 1.16 µM) | 0.5 µg/mL (≈ 1.16 µM) | 1 µg/mL (≈ 2.32 µM) | – |
| C[C@@H](n1cnc2cc3scnc3cc2c1=O)[C@](O)(Cn1cncn1)c1ccc(F)cc1F | 0.182 µg/mL (≈ 0.4 µM) | 0.011 µg/mL (≈ 0.0242 µM) | < 0.001 µg/mL | < 0.005 µg/mL | 0.94 µg/mL (≈ 2.07 µM) | 0.127 µg/mL (≈ 0.279 µM) | 0.068 µg/mL (≈ 0.15 µM) | 0.118 µg/mL (≈ 0.26 µM) | 0.28 µg/mL (≈ 0.616 µM) | 0.013 µg/mL (≈ 0.0286 µM) | 2.2 µg/mL (≈ 4.84 µM) | 0.27 µg/mL (≈ 0.594 µM) | 4.5 µg/mL (≈ 9.9 µM) | 2.1 µg/mL (≈ 4.62 µM) | 3.1 µg/mL (≈ 6.82 µM) | 1 µg/mL (≈ 2.2 µM) | 1 µg/mL (≈ 2.2 µM) | 2 µg/mL (≈ 4.4 µM) | Activity [17]: 3.8%; Activity [18]: 5.9%; Activity [19]: 11.4%; Activity [20]: 41.6%; inhibition (INH) [21]: Dose-dependent effect; survival at 15 mg/kg (Candida albicans [22]): 75%; Activity [23]: 20.4%; Activity [24]: 2%; Activity [25]: 5.4%; Activity [26]: 29.9%; Activity [27]: 15.7%; Activity [28]: 4.4%; Activity [29]: 51.1%; Activity [30]: 5.4%; Activity [31]: 2.9% |
| C[C@@H](c1ncncc1F)[C@](O)(Cn1cncn1)c1ccc(F)cc1F [VORICONAZOLE] | 0.549 µg/mL (≈ 1.57 µM) | 0.005 µg/mL (≈ 0.0143 µM) | < 0.003 µg/mL | < 0.003 µg/mL | 1.1 µg/mL (≈ 3.15 µM) | 0.905 µg/mL (≈ 2.59 µM) | 0.061 µg/mL (≈ 0.175 µM) | 0.101 µg/mL (≈ 0.289 µM) | 0.15 µg/mL (≈ 0.429 µM) | 0.925 µg/mL (≈ 2.65 µM) | 0.25 µg/mL (≈ 0.716 µM) | 0.18 µg/mL (≈ 0.515 µM) | < 0.35 µg/mL | 3 µg/mL (≈ 8.59 µM) | < 0.35 µg/mL | 0.125 µg/mL (≈ 0.358 µM) | 2 µg/mL (≈ 5.73 µM) | 8 µg/mL (≈ 22.9 µM) | – |
| OC(Cn1cncn1)(Cn1cncn1)c1ccc(F)cc1F [FLUCONAZOLE] | > 30 µg/mL | 0.062 µg/mL (≈ 0.202 µM) | 0.018 µg/mL (≈ 0.0588 µM) | 12.9 µg/mL (≈ 42.1 µM) | 21 µg/mL (≈ 68.6 µM) | > 30 µg/mL | 7.7 µg/mL (≈ 25.1 µM) | 11 µg/mL (≈ 35.9 µM) | – | > 30 µg/mL | – | – | – | – | – | – | – | – | – |
